Experimental data published in ChEMBL document CHEMBL3526015, “Metabolism of the c-Fos/activator protein-1 inhibitor T-5224 by multiple human UDP-glucuronosyltransferase isoforms” (Drug Metab Dispos, 2011).

Assays:
[1] = molecular target: T1, UDP-glucuronosyltransferase 1A1 (Homo sapiens, UniProt P22309); assay: Drug level assessed as human UGT1A1-mediated compound formation from 5 to 50 uM T-5224 after 60 mins in presence of UDP-glucuronic acid by HPLC method; assay type: ADME; settings: recombinant enzyme, 1 h
T1 sequence (P22309 whole entry): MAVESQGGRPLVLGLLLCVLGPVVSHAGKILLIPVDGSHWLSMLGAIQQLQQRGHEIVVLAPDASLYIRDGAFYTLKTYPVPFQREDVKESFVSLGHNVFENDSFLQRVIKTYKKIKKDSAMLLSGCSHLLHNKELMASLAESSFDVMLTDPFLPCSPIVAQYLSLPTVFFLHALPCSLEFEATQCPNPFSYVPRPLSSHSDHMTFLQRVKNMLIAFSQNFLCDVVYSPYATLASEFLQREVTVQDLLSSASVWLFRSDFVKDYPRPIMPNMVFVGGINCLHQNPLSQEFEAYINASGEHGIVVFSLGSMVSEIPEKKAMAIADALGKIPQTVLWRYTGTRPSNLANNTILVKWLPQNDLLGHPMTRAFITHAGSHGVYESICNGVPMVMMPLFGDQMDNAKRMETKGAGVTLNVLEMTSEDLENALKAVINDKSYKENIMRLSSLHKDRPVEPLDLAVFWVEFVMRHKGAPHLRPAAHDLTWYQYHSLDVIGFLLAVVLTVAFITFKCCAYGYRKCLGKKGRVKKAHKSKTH
Procedure, shortened: (§1)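 Recombinant human UGT microsomes from baculovirus-infected insect cells, 0.1 mg protein/mL, in 50 mM Tris-HCl pH 7.5, 8 mM MgCl2, alamethicin. T-5224 in DMSO (2% v/v final). Preincubated 5 min at 37°C, started with 2 mM UDPGA, run 60 min at 37°C and stopped with acetonitrile. Glucuronides resolved by C18 HPLC with UV at 290 nm. Linearity was checked at 0.05–0.2 mg/mL protein and 10–60 min.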

Liver microsome [2] = assay: Drug level in pooled human liver microsomes treated with 10 uM T-5224 assessed as compound formation after 5 to 30 mins by HPLC method; assay type: ADME
Procedure, shortened: (§2)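 Pooled human liver microsomes at 0.5 mg protein/mL, or pooled intestinal microsomes at 0.25 mg/mL, in 50 mM Tris-HCl pH 7.5, 8 mM MgCl2, alamethicin, with 2 mM UDPGA. T-5224 at 10 μM, 10 min at 37°C after 5 min preincubation; stopped with acetonitrile. HPLC with UV at 290 nm. Linearity was tested over 0.1–1.0 mg/mL protein and 5–30 min.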

Liver microsome [3] = assay: Drug level in pooled human liver microsomes treated with T-5224 assessed as compound formation in presence of UDPGA by LC-MS/MS method; assay type: ADME
[4] = molecular target: T1, UDP-glucuronosyltransferase 1A1; assay: Drug level assessed as human UGT1A1-mediated compound formation from 5 to 50 uM T-5224 after 60 mins in presence of UDP-glucuronic acid using 0.05 to 0.2 mg/ml by HPLC method; assay type: ADME; settings: recombinant enzyme, 1 h; procedure, shortened: as §1
[5] = Drug level in pooled human intestinal microsomes treated with 10 uM T-5224 assessed as compound formation after 5 to 30 mins by HPLC method; assay type: ADME, Intestine, Microsome; procedure, shortened: as §2
[6] = Drug level in pooled human intestinal microsomes treated with 10 uM T-5224 assessed as compound formation after 10 mins by HPLC method; assay type: ADME, Intestine, Microsome; procedure, shortened: as §2
[7] = molecular target: T2, UDP-glucuronosyltransferase 1A3 (Homo sapiens, UniProt P35503); assay: Drug level assessed as human UGT1A3-mediated compound formation from 5 to 50 uM T-5224 after 60 mins in presence of UDP-glucuronic acid by HPLC method; assay type: ADME; settings: recombinant enzyme, 1 h; procedure, shortened: as §1
T2 sequence (P35503 whole entry): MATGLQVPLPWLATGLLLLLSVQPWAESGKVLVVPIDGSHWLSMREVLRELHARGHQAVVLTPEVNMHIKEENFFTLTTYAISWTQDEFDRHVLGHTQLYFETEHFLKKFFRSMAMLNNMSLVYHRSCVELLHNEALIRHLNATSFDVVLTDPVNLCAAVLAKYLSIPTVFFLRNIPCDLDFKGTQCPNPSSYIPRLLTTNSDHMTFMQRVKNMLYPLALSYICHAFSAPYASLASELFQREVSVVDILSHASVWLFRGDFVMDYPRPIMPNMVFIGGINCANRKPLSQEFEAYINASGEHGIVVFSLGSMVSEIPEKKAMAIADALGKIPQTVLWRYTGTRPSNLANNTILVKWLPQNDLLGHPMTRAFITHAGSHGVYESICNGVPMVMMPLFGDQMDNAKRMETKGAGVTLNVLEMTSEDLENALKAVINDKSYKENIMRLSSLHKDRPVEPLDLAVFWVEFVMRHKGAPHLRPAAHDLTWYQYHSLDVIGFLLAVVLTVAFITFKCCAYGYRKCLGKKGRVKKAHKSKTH

[8] = molecular target: T1, UDP-glucuronosyltransferase 1A1; assay: Drug level assessed as human UGT1A1-mediated compound formation from 5 to 50 uM T-5224 after 10 to 60 mins in presence of UDP-glucuronic acid by HPLC method; assay type: ADME; settings: recombinant enzyme; procedure, shortened: as §1
[9] = Drug level in pooled human intestinal microsomes treated with 10 uM T-5224 assessed as compound formation after 10 mins using 0.1 to 1.0 mg/ml microsomal protein content by HPLC method; assay type: ADME, Intestine, Microsome; procedure, shortened: as §2
Liver microsome [10] = assay: Drug level in pooled human liver microsomes treated with 10 uM T-5224 assessed as compound formation after 10 mins by HPLC method; assay type: ADME; procedure, shortened: as §2
[11] = molecular target: T2, UDP-glucuronosyltransferase 1A3; assay: Drug level assessed as human UGT1A3-mediated compound formation from 5 to 50 uM T-5224 after 10 to 60 mins in presence of UDP-glucuronic acid by HPLC method; assay type: ADME; settings: recombinant enzyme; procedure, shortened: as §1
[12] = molecular target: T2, UDP-glucuronosyltransferase 1A3; assay: Drug level assessed as human UGT1A3-mediated compound formation from 5 to 50 uM T-5224 after 60 mins in presence of UDP-glucuronic acid using 0.05 to 0.2 mg/ml by HPLC method; assay type: ADME; settings: recombinant enzyme, 1 h; procedure, shortened: as §1
Liver microsome [13] = assay: Drug level in pooled human liver microsomes treated with 10 uM T-5224 assessed as compound formation after 10 mins using 0.1 to 1.0 mg/ml microsomal protein content by HPLC method; assay type: ADME; procedure, shortened: as §2
[14] = substrate: O=C(O)CCc1cc(C(=O)c2ccc(OC3CCCC3)cc2O)ccc1OCc1ccc2c(O)noc2c1; assay: Drug metabolism assessed as Kcat to Km ratio for human UGT1A1-mediated T-5224 hydroxyl O-glucuronide formation per mg protein after 10 to 60 mins in presence of UDP-glucuronic acid by HPLC method; assay type: ADME
Procedure, shortened: (§3)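 Recombinant human UGT1A1 from baculovirus-infected insect cells, 0.1 mg protein/mL, in 50 mM Tris-HCl pH 7.5 with 8 mM MgCl2 and alamethicin. T-5224 at 10–50 μM (2% DMSO final). After 5 min preincubation at 37°C, 2 mM UDPGA starts the reaction; 60 min at 37°C, stopped with acetonitrile. Glucuronides quantified by HPLC-UV at 290 nm, triplicate points. Substrate-inhibition fit gives Vmax, Km and Ksi. kcat = Vmax/E0, with UGT content taken from immunoblot.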

[15] = substrate: O=C(O)CCc1cc(C(=O)c2ccc(OC3CCCC3)cc2O)ccc1OCc1ccc2c(O)noc2c1; assay: Drug metabolism assessed as human UGT1A1-mediated T-5224 acyl O-glucuronide formation after 10 to 60 mins in presence of UDP-glucuronic acid by HPLC method; assay type: ADME; procedure, shortened: as §3
[16] = substrate: O=C(O)CCc1cc(C(=O)c2ccc(OC3CCCC3)cc2O)ccc1OCc1ccc2c(O)noc2c1; assay: Drug metabolism assessed as human UGT1A1-mediated T-5224 hydroxyl O-glucuronide formation after 10 to 60 mins in presence of UDP-glucuronic acid by HPLC method; assay type: ADME; procedure, shortened: as §3
[17] = substrate: O=C(O)CCc1cc(C(=O)c2ccc(OC3CCCC3)cc2O)ccc1OCc1ccc2c(O)noc2c1; assay: Drug metabolism assessed as Kcat to Km ratio for human UGT1A1-mediated T-5224 acyl O-glucuronide formation per mg protein after 10 to 60 mins in presence of UDP-glucuronic acid by HPLC method; assay type: ADME; procedure, shortened: as §3
[18] = substrate: O=C(O)CCc1cc(C(=O)c2ccc(OC3CCCC3)cc2O)ccc1OCc1ccc2c(O)noc2c1; assay: Drug metabolism assessed as human UGT1A3-mediated T-5224 acyl O-glucuronide formation after 10 to 60 mins in presence of UDP-glucuronic acid by HPLC method; assay type: ADME
Procedure, shortened: (§4)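 Kinetics used recombinant UGT1A1, 1A3 or 1A8 (0.1 mg protein/mL) with T-5224 at 1–50 μM, 2 mM UDPGA and 60 min at 37°C, in triplicate. G2/G3 were measured by HPLC at 290 nm and fitted to a substrate-inhibition model (Vmax, Km, Ksi). UGT content was quantified by immunoblot, and kcat = Vmax/E0 was derived from it.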

[19] = substrate: O=C(O)CCc1cc(C(=O)c2ccc(OC3CCCC3)cc2O)ccc1OCc1ccc2c(O)noc2c1; assay: Drug metabolism assessed as human UGT1A3-mediated T-5224 hydroxyl O-glucuronide formation after 10 to 60 mins in presence of UDP-glucuronic acid by HPLC method; assay type: ADME; procedure, shortened: as §4
[20] = substrate: O=C(O)CCc1cc(C(=O)c2ccc(OC3CCCC3)cc2O)ccc1OCc1ccc2c(O)noc2c1; assay: Drug metabolism assessed as Kcat to Km ratio for human UGT1A3-mediated T-5224 acyl O-glucuronide formation per mg protein after 10 to 60 mins in presence of UDP-glucuronic acid by HPLC method; assay type: ADME; procedure, shortened: as §4
[21] = substrate: O=C(O)CCc1cc(C(=O)c2ccc(OC3CCCC3)cc2O)ccc1OCc1ccc2c(O)noc2c1; assay: Drug metabolism assessed as Kcat to Km ratio for human UGT1A3-mediated T-5224 hydroxyl O-glucuronide formation per mg protein after 10 to 60 mins in presence of UDP-glucuronic acid by HPLC method; assay type: ADME; procedure, shortened: as §4

Molecule: O=C(CCc1cc(C(=O)c2ccc(OC3CCCC3)cc2O)ccc1OCc1ccc2c(O)noc2c1)O[C@@H]1O[C@H](C(=O)O)[C@@H](O)[C@H](O)[C@H]1O
- Drug metabolism [1]: metabolite_detected
- Drug metabolism (Liver microsome [2]): Dose-dependent effect
- Drug metabolism (Liver microsome [3]): metabolite_detected
- Drug metabolism [4]: Dose-dependent effect
- Drug metabolism [5]: Dose-dependent effect
- Drug metabolism [6]: metabolite_detected
- Drug metabolism [7]: metabolite_detected
- Drug metabolism [8]: Dose-dependent effect
- Drug metabolism [9]: Dose-dependent effect
- Drug metabolism (Liver microsome [10]): metabolite_detected
- Drug metabolism [11]: Dose-dependent effect
- Drug metabolism [12]: Dose-dependent effect
- Drug metabolism (Liver microsome [13]): Dose-dependent effect

B1: UDP-glucuronosyltransferase 1A1 (Homo sapiens) (protein)
chain: T1 sequence (P22309 whole entry)
- kcat/Km [14]: 284 M⁻¹ s⁻¹
- Km [15]: 7.91 µM
- kcat [15]: 0.0072 s⁻¹
- Km [16]: 5.56 µM
- kcat [16]: 0.00158 s⁻¹
- kcat/Km [17]: 903 M⁻¹ s⁻¹

B2: UDP-glucuronosyltransferase 1A3 (Homo sapiens) (protein)
chain: T2 sequence (P35503 whole entry)
- Km [18]: 7.21 µM
- kcat [18]: 0.00182 s⁻¹
- Km [19]: 17.9 µM
- kcat [19]: 0.0138 s⁻¹
- kcat/Km [20]: 252 M⁻¹ s⁻¹
- kcat/Km [21]: 774 M⁻¹ s⁻¹
